Data: PubChem BioAssay AID651943 (The Scripps Research Institute Molecular Screening Center, 2012)
Active and inactive are the calls of the source.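 Rule for the calls: active = bacterial viability inhibition with half-maximal concentration IC50 at or below 10 µM; inactive = the rest.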

Each compound was assayed on E. coli V66 growth, OD600 absorbance, 18 h (assay: E. coli V66 viability reduction – absorbance, dose response, round 2, counter-screen for AddAB helicase-nuclease inhibitor project, late-stage follow-up (AID 651943)).
In short: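 System: uninfected E. coli strain V66, RecBCD+ / Control set: ciprofloxacin 0.95 µg/mL as high control, DMSO as low control / Schedule: 18 h compound exposure, 37 °C / Technique: optical density by absorbance at 600 nm / Replicates: triplicate wells per compound concentration / Dosing: 10 concentrations, 1:3 steps, highest 118.6 µM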

SMILES | IC50
CCn1cc(C(=O)O)c(=O)c2cnc(N3CCN(C(=S)Nc4cccc(C(F)(F)F)c4)CC3)nc21 | 34.4 µM (inactive)
CCn1cc(C(=O)O)c(=O)c2cnc(N3CCN(C(=S)NCc4ccccc4)CC3)nc21 | > 119 µM (inactive)
CCn1cc(C(=O)O)c(=O)c2cnc(N3CCN(C(=S)Nc4ccc(Cl)cc4)CC3)nc21 | > 39.5 µM (inactive)
CCn1cc(C(=O)O)c(=O)c2cnc(N3CCN(C(=S)Nc4ccccc4F)CC3)nc21 | > 119 µM (inactive)
CCn1cc(C(=O)O)c(=O)c2cnc(N3CCN(C(=S)Nc4ccccc4OC)CC3)nc21 | > 119 µM (inactive)
CCn1cc(C(=O)O)c(=O)c2cnc(N3CCN(C(=S)NC(=O)c4cccc(C)c4)CC3)nc21 | > 39.5 µM (inactive)
